Measurements as given in paper PMC4824005 (Nature structural & molecular biology, 2015).
Each block holds one compound with its values, some of them ahead of it. Non-standard residues stand in square brackets, D forms with d. No end group written: not given here. *: point of attachment. Biotin = O=C1N[C@H]2[C@H](CS[C@H]2CCCCC(=O)*)N1; pY = N[C@@H](Cc1ccc(OP(=O)(O)O)cc1)C(=O)O; AHA = not defined here

Legend:
[1] = system: Shc1 phosphorylated at Tyr239 and Tyr240 in MCF10A cells; assay: Immunoblot of dual Shc1 phosphorylation in MCF10A cells; assay type: cell-based; settings: dasatinib 250 or 500nM pretreatment 1 hour, then 1ng/mL EGF 3 min
How it was run: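 MCF10A cells (STR-authenticated, mycoplasma-free) were kept in HuMEC medium and held 16 h in growth-factor-free medium before pretreatment with test compound and EGF stimulation. Cells were lysed in RIPA buffer containing protease and phosphatase inhibitors. Lysates were separated by SDS-PAGE, transferred to nitrocellulose and immunoblotted with phospho-Shc and total Shc antibodies.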

Grb2 = settings: doubly phosphorylated (Tyr239 and Tyr240) Shc1; cited from earlier work
EGFR [2] = target: T1, EGFR (Homo sapiens, UniProt P00533); assay: HPLC and LC-MS/MS analysis of EGFR kinase reaction with Shc1 Y-Y peptide; assay type: biochemical; settings: no pY-pY peptides detected in HPLC analysis of EGFR reaction (Fig. 2c)
EGFR [3] = target: T1, EGFR; assay: EGFR steady-state kinetics with Shc1 peptides; assay type: biochemical; settings: peptide primed at Tyr240 vs unmodified peptide
How it was run: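 Recombinant EGFR kinase domain (residues 696–1022) at 100nM was incubated with Shc1 Tyr239-region peptides carrying added C-terminal lysines (0–12mM) in 50mM Tris pH 7.5, 10mM MgCl₂, 10mM MnCl₂, 2mM DTT with 2μCi γ-³²P-ATP/reaction, 30 min at 30°. Reactions were spotted on P81 paper, washed with 75mM H₃PO₄ and scintillation-counted. Initial rates (<5% substrate consumed) were fitted to Michaelis–Menten by nonlinear least squares; three experiments, each in triplicate.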

Src = assay: HPLC and LC-MS/MS analysis of Src kinase reaction with Shc1 Y-Y peptide; assay type: biochemical; settings: 5μM Src, 500μM Shc1 peptide, 1mM ATP
How it was run: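 Recombinant Src (5μM final) was reacted with 500μM unmodified Shc1 peptide and 1mM ATP. Timed aliquots were EDTA-quenched, then run on C18 reversed-phase HPLC (0–30% acetonitrile/0.1% TFA over 30 min, 1.0 ml/min, A220), with peaks assigned from standards. The peak was analysed by nanoflow LC/MS/MS on an Orbitrap with CID and database search (FDR <1.5%, manual check). Site occupancy was taken from spectral counts per pTyr site.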

Compound: Cc1nc(Nc2ncc(C(=O)Nc3c(C)cccc3Cl)s2)cc(N2CCN(CCO)CC2)n1 [dasatinib, reference compound]
inhibition of EGF-induced dual phosphorylation of Shc1 [1]: almost completely abolished

Compound: doubly phosphorylated Shc1: Shc1 doubly phosphorylated at Tyr239 and Tyr240, literature ref 31 ({Biotin-AHA}-DHQ[pY][pY]NDFPGKE; reading uncertain)
increase in affinity for Grb2 vs phosphorylation at Tyr239 alone (Grb2): 3 fold

Compound: PDHQpYYNDAKKK [pY-Y]
further phosphorylation by EGFR (EGFR [2]): not a substrate for further phosphorylation by EGFR

decrease of Km by priming phosphorylation (EGFR [3]): approximately 4 fold
Compound: PDHQYpYNDAKKK [Y-pY]

Compound: PDHQYYNDAKKK [Y-Y]
product of Src phosphorylation by HPLC (Src): mono-phosphorylated peptides were the predominant product
